Values joined by “and” are separate entries in the source; they are usually repeats but may differ in a detail not shown here. Equal values may be shown once.
Key:
IR = IR (Homo sapiens, UniProt P06213); test: Kinase inhibition profiling at 100 nmol/L; format: biochemical; conditions: read-out: Inhibition at 100 nmol/L
TrkA = TrkA (Homo sapiens, UniProt P04629); test: Kinase inhibition profiling at 100 nmol/L; format: biochemical
Jak2 = Jak2 (Homo sapiens, UniProt O60674); test: Kinase inhibition profiling at 100 nmol/L; format: biochemical
Src = Src (Homo sapiens, UniProt P12931); test: Kinase inhibition profiling at 100 nmol/L; format: biochemical; conditions: read-out: Inhibition at 100 nmol/L
Lck = Lck (Homo sapiens, UniProt P06239); test: Kinase inhibition profiling at 100 nmol/L; format: biochemical; conditions: read-out: Inhibition at 100 nmol/L
[1] = molecular target: fms‐like tyrosine kinase‐3 (Homo sapiens, UniProt P36888); test: Kinase inhibition profiling at 100 nmol/L; format: biochemical; conditions: read-out: Inhibition at 100 nmol/L
[2] = test system: human sarcoma cell lines bearing the EWS/FLI‐1 chromosome translocation (TC‐71, SK‐N‐MC, SK‐ES‐1); test: Anti-proliferative activity; format: cell-based; conditions: 72 h
[3] = test system: HT‐29/GFP human colon cancer cells; test: Anti-proliferative activity; format: cell-based
[4] = test system: IGF‐1‐induced tyrosine phosphorylation of IGF‐1R in HT‐29/GFP cells; test: In vitro signal transduction assay; format: cell-based, human; conditions: 30 nmol/L, 2 hours
Outline: (§1)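 HT-29/GFP colon cancer cells in culture exposed to test compound, then stimulated with human IGF-1 or human insulin; receptor tyrosine phosphorylation and downstream signalling assessed across a concentration series.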

[5] = test system: insulin‐induced tyrosine phosphorylation of IR in HT‐29/GFP cells; test: In vitro signal transduction assay; format: cell-based, human; conditions: 10 nmol/L, 2 hours
Outline: as §1

[6] = test system: phosphorylation of Erk in HT‐29/GFP cells; test: In vitro signal transduction assay; format: cell-based, human; conditions: up to 30 nmol/L
Outline: as §1

[7] = test system: HT‐29/GFP colon cancer xenograft; test: HT-29/GFP xenograft model; format: in vivo, mouse; conditions: 40 mg/kg orally once daily for 14 days, SCID mice
[8] = test system: IGF‐1‐induced tyrosine phosphorylation of IGF‐R in HT‐29/GFP xenograft; test: In vivo signal transduction assay; design: species or system mouse; conditions: 40 mg/kg oral, 2 hours before IGF-1
[9] = Pharmacokinetic study in mice, single oral dose; format: in vivo, mouse; conditions: for Mean area under the plasma concentration–time curve from time 0 to 24 h / Mean maximum plasma concentration: male SCID mice
Outline: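 Single oral dose of 2, 10 or 20 mg/kg to male mice; plasma sampled over 0–24 h; Cmax, Tmax, elimination half-life and AUC0–24 reported as mean ± SD, n = 3.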

[10] = Phase I first-in-human study: pharmacokinetics; format: in vivo; conditions: for half-life / concentration at 1 day / concentration at 28 day / Cmax / Tmax / Vd/F: human, plasma; for Cmax: C max; for Tmax: T max; for Vd/F: VZ/F
advanced solid tumors = test: Phase I first-in-human study: response; format: in vivo
Outline: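 Open-label phase I in patients with refractory advanced solid tumours; oral once daily after overnight fast for 28 days, 1-week observation, then continuous daily dosing; response assessed every 8 weeks by RECIST version 1.0.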

[11] = test system: non‐human primate, rodent; conditions: ref Kyowa Hakko Kirin Co., Tokyo, unpublished data; cited from earlier work
[12] = male, SCID, mouse, plasma, po, 20 mg/kg
[13] = po, 37.5 mg/day, patients, oral 37.5 mg/day, Day 1 (n = 7), mean ± SD
[14] = po, 37.5 mg/day, patients, oral 37.5 mg/day, Day 28 (n = 5), mean ± SD
[15] = patients, oral 37.5 mg/day, Day 28 (n = 5), mean ± SD
[16] = patients, oral 50 mg/day, Day 28 (n = 4), mean ± SD

Sequence of TrkA (P04629 33-796): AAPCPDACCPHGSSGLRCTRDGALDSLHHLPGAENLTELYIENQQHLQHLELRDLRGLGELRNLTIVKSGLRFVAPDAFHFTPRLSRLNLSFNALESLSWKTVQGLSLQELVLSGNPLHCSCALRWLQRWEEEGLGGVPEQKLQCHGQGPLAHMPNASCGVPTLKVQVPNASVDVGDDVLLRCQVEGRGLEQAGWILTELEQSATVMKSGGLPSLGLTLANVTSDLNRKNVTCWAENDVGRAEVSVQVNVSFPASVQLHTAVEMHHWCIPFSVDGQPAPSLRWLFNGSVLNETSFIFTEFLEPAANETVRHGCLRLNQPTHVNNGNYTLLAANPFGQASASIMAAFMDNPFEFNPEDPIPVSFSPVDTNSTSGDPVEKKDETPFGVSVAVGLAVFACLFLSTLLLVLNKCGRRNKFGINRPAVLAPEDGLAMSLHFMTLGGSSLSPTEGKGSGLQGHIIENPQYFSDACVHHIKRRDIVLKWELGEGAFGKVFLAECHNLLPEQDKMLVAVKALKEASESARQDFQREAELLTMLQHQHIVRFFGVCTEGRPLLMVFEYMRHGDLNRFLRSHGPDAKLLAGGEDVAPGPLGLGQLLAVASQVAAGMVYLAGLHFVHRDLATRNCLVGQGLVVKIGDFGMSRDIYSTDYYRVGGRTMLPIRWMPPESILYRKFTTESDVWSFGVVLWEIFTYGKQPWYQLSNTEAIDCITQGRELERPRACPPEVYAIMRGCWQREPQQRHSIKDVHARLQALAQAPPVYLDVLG
Sequence of Jak2 (O60674 whole entry): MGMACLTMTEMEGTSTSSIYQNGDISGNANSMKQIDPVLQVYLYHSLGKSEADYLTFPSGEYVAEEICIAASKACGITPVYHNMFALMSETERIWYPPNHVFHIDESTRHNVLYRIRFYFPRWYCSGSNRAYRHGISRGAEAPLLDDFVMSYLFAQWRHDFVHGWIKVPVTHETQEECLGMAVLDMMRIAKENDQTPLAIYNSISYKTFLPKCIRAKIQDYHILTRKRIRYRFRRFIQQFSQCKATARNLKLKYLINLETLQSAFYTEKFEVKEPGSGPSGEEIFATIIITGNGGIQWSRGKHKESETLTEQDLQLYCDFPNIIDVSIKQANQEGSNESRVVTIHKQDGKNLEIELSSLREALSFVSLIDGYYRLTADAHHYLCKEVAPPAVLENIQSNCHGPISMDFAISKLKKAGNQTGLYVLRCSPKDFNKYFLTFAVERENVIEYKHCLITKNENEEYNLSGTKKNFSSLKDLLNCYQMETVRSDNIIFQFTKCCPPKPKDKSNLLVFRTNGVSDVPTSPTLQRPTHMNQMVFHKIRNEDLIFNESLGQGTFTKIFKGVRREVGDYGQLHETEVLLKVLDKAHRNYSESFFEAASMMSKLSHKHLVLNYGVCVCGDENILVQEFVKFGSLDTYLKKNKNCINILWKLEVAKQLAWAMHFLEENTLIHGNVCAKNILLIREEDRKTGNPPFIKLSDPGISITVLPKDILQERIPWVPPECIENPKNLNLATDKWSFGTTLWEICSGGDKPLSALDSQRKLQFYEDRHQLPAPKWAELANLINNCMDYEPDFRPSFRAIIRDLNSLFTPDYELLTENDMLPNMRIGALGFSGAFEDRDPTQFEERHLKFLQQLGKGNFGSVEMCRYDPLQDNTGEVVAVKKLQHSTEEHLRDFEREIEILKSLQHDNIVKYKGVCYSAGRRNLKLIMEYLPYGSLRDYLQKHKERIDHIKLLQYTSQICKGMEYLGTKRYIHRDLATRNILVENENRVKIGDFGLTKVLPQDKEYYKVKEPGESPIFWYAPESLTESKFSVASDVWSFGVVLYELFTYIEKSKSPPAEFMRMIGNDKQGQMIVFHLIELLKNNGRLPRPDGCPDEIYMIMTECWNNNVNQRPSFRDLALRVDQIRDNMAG
Sequence of Lck (P06239 whole entry): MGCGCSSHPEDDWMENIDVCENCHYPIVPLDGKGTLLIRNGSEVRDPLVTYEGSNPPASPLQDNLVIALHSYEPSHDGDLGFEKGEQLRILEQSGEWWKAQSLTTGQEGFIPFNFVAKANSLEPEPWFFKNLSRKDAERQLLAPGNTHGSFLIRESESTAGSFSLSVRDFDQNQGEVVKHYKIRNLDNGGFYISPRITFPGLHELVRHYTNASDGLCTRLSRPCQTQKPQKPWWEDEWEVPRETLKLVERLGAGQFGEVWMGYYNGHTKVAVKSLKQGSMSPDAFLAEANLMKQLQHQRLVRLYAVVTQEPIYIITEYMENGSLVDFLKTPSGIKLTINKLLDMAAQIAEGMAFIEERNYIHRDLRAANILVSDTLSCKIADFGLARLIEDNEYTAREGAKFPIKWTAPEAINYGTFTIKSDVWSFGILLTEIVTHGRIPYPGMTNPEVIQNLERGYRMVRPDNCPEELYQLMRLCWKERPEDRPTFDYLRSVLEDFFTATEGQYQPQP
Sequence of fms‐like tyrosine kinase‐3 (P36888 27-993): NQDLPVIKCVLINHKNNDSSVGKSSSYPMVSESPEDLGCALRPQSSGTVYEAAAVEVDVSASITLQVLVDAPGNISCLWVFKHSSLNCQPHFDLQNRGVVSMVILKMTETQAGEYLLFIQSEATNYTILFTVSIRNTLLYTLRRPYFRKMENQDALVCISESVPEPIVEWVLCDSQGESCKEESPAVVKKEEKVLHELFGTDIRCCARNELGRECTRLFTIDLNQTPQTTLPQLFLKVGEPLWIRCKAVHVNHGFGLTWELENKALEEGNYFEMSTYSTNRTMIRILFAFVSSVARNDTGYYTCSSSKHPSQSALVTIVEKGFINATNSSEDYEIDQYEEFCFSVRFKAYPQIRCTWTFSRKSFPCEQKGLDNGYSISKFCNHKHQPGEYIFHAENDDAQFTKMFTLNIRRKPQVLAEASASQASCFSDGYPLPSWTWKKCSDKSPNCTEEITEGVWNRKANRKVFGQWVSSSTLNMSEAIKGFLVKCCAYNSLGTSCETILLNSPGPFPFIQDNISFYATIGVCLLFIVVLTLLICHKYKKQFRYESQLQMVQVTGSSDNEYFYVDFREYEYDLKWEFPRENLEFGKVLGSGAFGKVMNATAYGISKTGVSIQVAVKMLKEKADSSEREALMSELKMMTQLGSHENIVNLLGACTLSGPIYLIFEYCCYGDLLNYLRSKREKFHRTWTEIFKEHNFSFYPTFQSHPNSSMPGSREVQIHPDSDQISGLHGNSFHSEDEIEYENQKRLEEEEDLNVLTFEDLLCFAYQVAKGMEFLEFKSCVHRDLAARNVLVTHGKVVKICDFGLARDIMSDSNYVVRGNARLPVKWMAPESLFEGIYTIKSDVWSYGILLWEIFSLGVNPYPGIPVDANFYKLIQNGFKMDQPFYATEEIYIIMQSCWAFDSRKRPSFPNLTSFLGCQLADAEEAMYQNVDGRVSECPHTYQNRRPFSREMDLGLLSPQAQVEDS
Sequence of IR (P06213 28-1382): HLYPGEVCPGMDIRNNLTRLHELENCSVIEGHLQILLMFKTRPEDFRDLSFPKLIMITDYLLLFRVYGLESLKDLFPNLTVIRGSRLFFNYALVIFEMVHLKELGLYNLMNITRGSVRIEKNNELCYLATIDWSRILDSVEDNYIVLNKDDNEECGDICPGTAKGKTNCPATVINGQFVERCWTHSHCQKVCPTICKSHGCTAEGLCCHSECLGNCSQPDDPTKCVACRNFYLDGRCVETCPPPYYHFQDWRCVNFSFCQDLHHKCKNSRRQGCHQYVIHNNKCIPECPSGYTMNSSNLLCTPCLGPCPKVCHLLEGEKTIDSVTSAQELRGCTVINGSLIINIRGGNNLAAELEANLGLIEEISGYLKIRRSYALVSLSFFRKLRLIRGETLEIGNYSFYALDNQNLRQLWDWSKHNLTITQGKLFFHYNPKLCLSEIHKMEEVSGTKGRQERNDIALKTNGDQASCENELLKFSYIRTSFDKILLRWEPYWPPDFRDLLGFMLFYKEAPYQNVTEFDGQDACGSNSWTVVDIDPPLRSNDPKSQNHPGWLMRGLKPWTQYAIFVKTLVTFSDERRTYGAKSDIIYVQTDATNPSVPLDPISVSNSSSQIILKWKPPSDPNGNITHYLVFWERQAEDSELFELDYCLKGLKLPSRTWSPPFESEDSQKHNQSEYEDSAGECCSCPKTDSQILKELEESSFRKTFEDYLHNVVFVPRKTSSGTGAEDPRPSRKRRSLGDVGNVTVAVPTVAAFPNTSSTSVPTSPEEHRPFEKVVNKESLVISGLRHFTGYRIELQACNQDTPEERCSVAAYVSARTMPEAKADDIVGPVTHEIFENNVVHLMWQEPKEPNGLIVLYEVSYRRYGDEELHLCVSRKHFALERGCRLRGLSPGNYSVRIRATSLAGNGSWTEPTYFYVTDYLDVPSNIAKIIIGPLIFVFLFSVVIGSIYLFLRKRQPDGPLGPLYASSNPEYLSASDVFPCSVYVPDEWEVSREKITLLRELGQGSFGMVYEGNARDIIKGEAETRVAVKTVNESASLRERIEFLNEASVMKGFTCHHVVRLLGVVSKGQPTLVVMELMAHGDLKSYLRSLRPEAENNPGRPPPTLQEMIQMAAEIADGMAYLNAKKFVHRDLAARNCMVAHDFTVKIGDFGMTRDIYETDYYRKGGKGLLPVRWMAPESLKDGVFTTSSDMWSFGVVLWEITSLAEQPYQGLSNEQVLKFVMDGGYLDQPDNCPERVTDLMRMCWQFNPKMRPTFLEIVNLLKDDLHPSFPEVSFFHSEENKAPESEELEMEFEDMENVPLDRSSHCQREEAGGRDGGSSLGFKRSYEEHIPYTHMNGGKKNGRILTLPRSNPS

For `Cc1ccsc1C(=O)Nc1cc(CN2CCN(C(=O)CO)CC2)ccc1/C=C/c1n[nH]c2ccccc12` [KW‐2450], the inhibition at 0.1 µM (IR) was 95.6%, the “Inhibition at 100 nmol/L” value (TrkA; TrkA, 100 nmol/L) was 101.1% and the inhibition at 0.1 µM (TrkA; read-out: Inhibition at 100 nmol/L, TrkA, 100 nmol/L) was over 90%. The “Inhibition at 100 nmol/L” value (Jak2; Jak2, 100 nmol/L) was 93.4%, the inhibition at 0.1 µM (Jak2; read-out: Inhibition at 100 nmol/L, Jak2, 100 nmol/L) was over 90% and the inhibition at 0.1 µM (Src) was 53.8%. The inhibition at 0.1 µM (Lck) was 33.7%, the inhibition at 0.1 µM [1] was over 90% and the GI50 [2] was 0.0032 to 0.011 µM. The GI50 [3] was 0.38 µM, the “Inhibition of IGF‐1‐induced tyrosine phosphorylation of IGF‐1R” value [4] was “complete inhibition” and the “Inhibition of insulin‐induced tyrosine phosphorylation of IR” value [5] was “significant degree of inhibition”. For the same compound, the “Inhibitory activity against phosphorylation of Erk” value [6] was “without any inhibitory activity”, the “In vivo growth inhibitory activity” value [7] was “modest in vivo growth inhibitory activity” and the “Inhibition of in vivo IGF‐1‐induced tyrosine phosphorylation of IGF‐R” value [8] was “inhibited”. For the same compound, the “Mean area under the plasma concentration–time curve from time 0 to 24 h” value (“Mean area” below) ([9]; oral 2 mg/kg) was 136 ng/h/mL, the “Mean maximum plasma concentration” value ([9]; oral 2 mg/kg) was 37.4 ng/mL and the “Mean area” value ([9]; oral 10 mg/kg) was 1320 ng/h/mL. The “Mean maximum plasma concentration” value ([9]; oral 10 mg/kg) was 568 ng/mL, the “Mean area” value ([9]; oral 20 mg/kg) was 3190 ng/h/mL and the “Mean maximum plasma concentration” value ([9]; oral 20 mg/kg) was 1510 ng/mL. The Tmax [9, 12] was 0.25 to 1 h, the half-life [9, 12] was 3.71 to 3.99 h and the half-life ([10]; oral, 50 mg, Mean elimination half‐life, range across dose levels and day measured, patients, 37.5 and 50 mg, days 1 and 28) was 9.74 to 13 h. For the same compound, the concentration at 1 day ([10]; po, 37.5 mg/day) was 608 ng/mL, the concentration at 28 day ([10]; po, 37.5 mg/day) was 890 ng/mL and the Cmax [10, 13] was 2330 ± 921 ng/mL. The Cmax [10, 14] was 2370 ± 1010 ng/mL, the Tmax [10, 13] was 2.29 ± 0.95 h and the Tmax [10, 14] was 1.99 ± 1.22 h. It also gave a Vd/F ([10]; po, 37.5 mg/day, patients, oral 37.5 mg/day, Day 1, n = 5, mean ± SD) of 19.6 ± 2.91 L, a Vd/F ([10]; po, 37.5 mg/day, patients, oral 37.5 mg/day, Day 28, n = 4, mean ± SD) of 23.7 ± 3.89 L and a half-life ([10]; po, 37.5 mg/day, t 1/2, patients, oral 37.5 mg/day, Day 1, n = 5, mean ± SD) of 10.1 ± 3.08 h. It also gave a half-life ([10]; po, 37.5 mg/day, t 1/2, patients, oral 37.5 mg/day, Day 28, n = 4, mean ± SD) of 9.74 ± 2.69 h, a concentration at 1 day ([10]; po, 50 mg/day) of 671 ng/mL and a concentration at 28 day ([10]; po, 50 mg/day) of 701 ng/mL. For the same compound, the “Mean maximum plasma concentration, molar equivalent” value ([10]; patients, 37.5 mg/day, days 1 and 28) was 3385 to 3440 nmol/L, the “Mean elimination half‐life, range across dose levels and day measured” value ([10]; patients, 37.5 and 50 mg, days 1 and 28) was 10 to 13 h and the “C min (trough plasma concentration)” value ([10]; patients, oral 37.5 mg/day, Day 1 (n = 7), mean ± SD) was 608 ± 679 ng/mL. The CL/F ([10]; patients, oral 37.5 mg/day, Day 1, n = 5, mean ± SD) was 1.45 ± 0.53 L/h, the “C min (trough plasma concentration)” value [10, 15] was 890 ± 1173 ng/mL and the CL/F [10, 15] was 1.56 ± 0.88 L/h. For the same compound, the “R, accumulation ratio (AUC0–24 on day 28/AUC0–24 on day 1)” value [10, 15] was 1.57 and 1.57 ± 0.80, the “C min (trough plasma concentration)” value ([10]; patients, oral 50 mg/day, Day 1 (n = 6), mean ± SD) was 671 ± 517 ng/mL and the CL/F ([10]; patients, oral 50 mg/day, Day 1, n = 5, mean ± SD) was 1.48 ± 0.97 L/h. The “C min (trough plasma concentration)” value [10, 16] was 701 ± 462 ng/mL, the CL/F [10, 16] was 1.69 ± 0.47 L/h and the “R, accumulation ratio (AUC0–24 on day 28/AUC0–24 on day 1)” value [10, 16] was 1.27 and 1.27 ± 0.37. For the same compound, the “Median progression‐free survival” value (advanced solid tumors; 37.5 mg/day) was 65.0 days, the “Patients with stable disease” value (advanced solid tumors; 37.5 mg/day) was 1 n and the “Median progression‐free survival” value (advanced solid tumors; 50 mg/day) was 141 days. For the same compound, the “Patients with stable disease” value (advanced solid tumors; 50 mg/day) was 3 n, the “Complete or partial responses” value (advanced solid tumors; 10 patients evaluable for response) was “no complete or partial responses” and the “Patients with stable disease” value (advanced solid tumors; 10 patients evaluable for response, both doses) was 40%. The “Median progression‐free survival” value (advanced solid tumors; overall) was 66.5 days and the “Hyperglycemia at pharmacologically active (lower) doses” value [11] was “hyperglycemia induced”.

— PMC4832855 (Cancer Science, 2016)
